Tests used:
[1] = test system: Human immunodeficiency virus 1; assay: Antiviral activity against BHAP-resistant viral strain HIV-1 IIIB using Delaviridine (U-90512) as a comparator.; format: functional
[2] = test system: Human immunodeficiency virus 1; assay: (§1) Antiviral activity against L-drug-resistant viral strain HIV-1 IIIB using L-697,661 as a comparator.; format: functional
[3] = Apparent terminal disposition half life […] at peroral dose of 30 mg/kg.; format: ADME, organism-based; parameters: dose 30 mg/kg, route oral; conditions: po, read-out: T1/2 beta (converted)
[4] = Oral bioavailability (dose 15 mg/kg i.v.); format: ADME, organism-based; conditions: eutheria, in vivo
In short: (§2)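 Male Sprague–Dawley rats, fasted, dosed iv and orally in a crossover design with a 1-week washout between treatments (N = 3). Clearance, Vss and absolute oral bioavailability were taken from the iv and po legs.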

[5] = test system: Human immunodeficiency virus 1; assay: (§3) Antiviral activity against BHAP-resistant viral strain HIV-1 MF using Delaviridine (U-90512) as a comparator.; format: functional
[6] = biological target: Human immunodeficiency virus type 1 reverse transcriptase (Human immunodeficiency virus 1, UniProt Q72547, P236L); assay: Inhibition of Reverse transcriptase (P236L) using poly(rA)600:oligo(dT)10 as template primer.
[7] = biological target: Human immunodeficiency virus type 1 reverse transcriptase (Human immunodeficiency virus 1, UniProt Q72547, Y181C); assay: Inhibition of Reverse transcriptase (Y181C) using poly(rA)600:oligo(dT)10 as template primer.
[8] = Steady state volume of distribution (VSS) determined against male Sprague-Dawley rats at an iv dose of 15 mg/kg; format: ADME, organism-based; parameters: dose 15 mg/kg, route intravenous; conditions: rat, in vivo, read-out: Vss; in short: as §2
[9] = Absolute oral bioavailability at an peroral dose of 30 mg/kg orally; format: ADME, organism-based; conditions: in vivo, read-out: Bioavailabiility; in short: as §2
Rattus norvegicus [10] = assay: Steady state volume of distribution (VSS) determined against male Sprague-Dawley rats at an peroral dose of 30 mg/kg.; format: ADME, organism-based; parameters: dose 30 mg/kg, route oral; conditions: in vivo, po; in short: as §2
[11] = IV clearance determined at an peroral dose of 30 mg/kg.; format: ADME, organism-based; parameters: dose 30 mg/kg, route oral; conditions: in vivo, po, read-out: Clearance; in short: as §2
[12] = biological target: Human immunodeficiency virus type 1 reverse transcriptase (Human immunodeficiency virus 1, UniProt Q72547); assay: Inhibition of Reverse transcriptase (Wild Type) with poly(rA)600:oligo(dT)10 template primer
In short: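 Recombinant wild-type HIV-1 RT was assayed for RNA-dependent DNA polymerase activity on poly(rA)600:oligo(dT)10 template:primer. Duplicate points were run at 6 drug concentrations, and IC50 was derived by nonlinear least-squares fit.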

[13] = Half life of the parent compound upon microsomal incubation in the presence of hepatic microsomal cytochrome P450.; format: ADME, Microsome; conditions: liver microsomes
[14] = IV clearance determined at an iv dose of 15 mg/kg; format: ADME, organism-based; parameters: dose 15 mg/kg, route intravenous; conditions: in vivo
[15] = Apparent terminal disposition half life […] at iv dose of 15 mg/kg; format: ADME, organism-based; parameters: dose 15 mg/kg, route intravenous; conditions: read-out: T1/2 beta (converted)
[16] = IV clearance determined at an peroral dose of 30.3 mg/kg.; format: ADME, organism-based; parameters: dose 30.3 mg/kg, route oral; conditions: in vivo, po, read-out: Clearance; in short: as §2
Rattus norvegicus [17] = assay: Steady state volume of distribution (VSS) determined against male Sprague-Dawley rats at an peroral dose of 30.3 mg/kg.; format: ADME, organism-based; parameters: dose 30.3 mg/kg, route oral; conditions: in vivo, po; in short: as §2
[18] = IV clearance determined at an iv dose of 15.2 mg/kg; format: ADME, organism-based; parameters: dose 15.2 mg/kg, route intravenous; conditions: in vivo; in short: as §2
[19] = Apparent terminal disposition half life […] at iv dose of 15.2 mg/kg; format: ADME, organism-based; parameters: dose 15.2 mg/kg, route intravenous; conditions: read-out: T1/2 beta (converted)
[20] = Absolute oral bioavailability at an peroral dose of 30.3 mg/kg orally.; format: ADME, organism-based; conditions: in vivo, read-out: Bioavailabiility; in short: as §2
[21] = Apparent terminal disposition half life […] at peroral dose of 30.3 mg/kg.; format: ADME, organism-based; parameters: dose 30.3 mg/kg, route oral; conditions: po, read-out: T1/2 beta (converted)
[22] = Steady state volume of distribution (VSS) determined against male Sprague-Dawley rats at an iv dose of 15.2 mg/kg; format: ADME, organism-based; parameters: dose 15.2 mg/kg, route intravenous; conditions: rat, in vivo, read-out: Vss; in short: as §2
[23] = Absolute oral bioavailability at an iv dose of 15.2 mg/kg; format: ADME, organism-based; conditions: in vivo, read-out: Bioavailabiility; in short: as §2
[24] = test system: Human immunodeficiency virus 1; assay: as §1; format: functional, organism-based
[25] = test system: Human immunodeficiency virus 1; assay: as §3; format: functional, organism-based
Rattus norvegicus [26] = assay: Steady state volume of distribution (VSS) determined against male Sprague-Dawley rats at an peroral dose of 30.2 mg/kg.; format: ADME, organism-based; parameters: dose 30.2 mg/kg, route oral; conditions: in vivo, po; in short: as §2
[27] = Apparent terminal disposition half life […] at peroral dose of 30.2 mg/kg.; format: ADME, organism-based; parameters: dose 30.2 mg/kg, route oral; conditions: po, read-out: T1/2 beta (converted)
[28] = IV clearance determined at an peroral dose of 30.2 mg/kg.; format: ADME, organism-based; parameters: dose 30.2 mg/kg, route oral; conditions: in vivo, po, read-out: Clearance; in short: as §2
[29] = Steady state volume of distribution (VSS) determined against male Sprague-Dawley rats at an peroral dose of 15 mg/kg.; format: organism-based; parameters: dose 15 mg/kg; in short: as §2
[30] = Apparent terminal disposition half life […] at peroral dose of 15 mg/kg.; format: ADME, organism-based; parameters: dose 15 mg/kg, route oral; conditions: po, read-out: T1/2 beta (converted)
[31] = Steady state volume of distribution (VSS) determined against male Sprague-Dawley rats at an iv dose of 14 mg/kg; format: ADME, organism-based; parameters: dose 14 mg/kg, route intravenous; conditions: rat, in vivo, read-out: Vss; in short: as §2
[32] = Absolute oral bioavailability at an iv dose of 14 mg/kg; format: ADME, organism-based; conditions: in vivo, read-out: Bioavailabiility; in short: as §2
[33] = IV clearance determined at an peroral dose of 15 mg/kg.; format: ADME, organism-based; parameters: dose 15 mg/kg, route oral; conditions: in vivo, po, read-out: Clearance
[34] = Apparent terminal disposition half life […] at iv dose of 14 mg/kg; format: ADME, organism-based; parameters: dose 14 mg/kg, route intravenous; conditions: read-out: T1/2 beta (converted)
[35] = test system: Human immunodeficiency virus type 1 reverse transcriptase (Human immunodeficiency virus 1), Q72547 [Y181C]; assay: Percent inhibition of Reverse transcriptase (RNA-dependent DNA polymerase activity against Y181C RT) using poly(rA)600:oligo(dT)10 as template primer at 1 uM
In short: (§4)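 Recombinant RT (WT, P236L or Y181C) was assayed for RNA-dependent DNA polymerase activity with poly(rA)600:oligo(dT)10 as template:primer. Percent inhibition was measured with compound at a single concentration of 1 μM.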

[36] = biological target: Human immunodeficiency virus type 1 reverse transcriptase (Human immunodeficiency virus 1) (UniProt Q72547); assay: Percent inhibition of Reverse transcriptase (RNA-dependent DNA polymerase activity against Wild Type RT) using poly(rA)600:oligo(dT)10 as template primer at 1 uM; in short: as §4
[37] = biological target: Human immunodeficiency virus type 1 reverse transcriptase (Human immunodeficiency virus 1) (UniProt Q72547); assay: Percent inhibition of Reverse transcriptase (RNA-dependent DNA polymerase activity against P236l RT) using poly(rA)600:oligo(dT)10 as template primer at 1 uM; in short: as §4

Compound	EC90 [2]	EC90 [5]	IC50 [6]	IC50 [7]	IC50 [12]	further results
CCCc1cccnc1N(CC)C1CCN(C(=O)c2cc3cc(NS(C)(=O)=O)ccc3[nH]2)CC1	90 nM	100 nM	370 nM	450 nM	270 nM	EC90 [1]: 40 nM; half-life [3]: 49.2 min; bioavailability [4]: 9.8%; Vd [8]: 3.2 L/kg; bioavailability [9]: 9.8%; Vss (Rattus norvegicus [10]): 3.2 L/kg; CL/F [11]: 67 mL/min/kg; half-life [13]: 1.68 min; clearance [14]: 67 mL/min/kg; half-life [15]: 49.2 min
COC(=O)c1cccnc1N(C)C1CCN(C(=O)c2cc3cc(NS(C)(=O)=O)ccc3[nH]2)CC1	–	–	13000 nM	21000 nM	250 nM	–
CC(C)Cc1cccnc1N(C)C1CCN(C(=O)c2cc3cc(NS(C)(=O)=O)ccc3[nH]2)CC1	–	1800 nM	1100 nM	2600 nM	510 nM	CL/F [16]: 45 mL/min/kg; Vss (Rattus norvegicus [17]): 2.73 L/kg; clearance [18]: 45 mL/min/kg; half-life [19]: 53.4 min; bioavailability [20]: 64%; half-life [21]: 53.4 min; Vd [22]: 2.73 L/kg; bioavailability [23]: 64%; EC50 [24]: > 1000 nM; half-life [13]: 5.9 min
COCc1cccnc1N(C)C1CCN(C(=O)c2cc3cc(NS(C)(=O)=O)ccc3[nH]2)CC1	–	–	6800 nM	11000 nM	140 nM	EC50 [25]: 3000 nM; EC50 [24]: > 3000 nM
CCc1cc(NCc2nc3c(Cl)ccc(Cl)c3o2)c(O)nc1C [L-697661]	> 10000 nM	430 nM	–	–	–	EC90 [1]: 4000 nM
CC(C)Nc1cccnc1N(C)C1CCN(C(=O)c2cc3cc(NS(C)(=O)=O)ccc3[nH]2)CC1	1000 nM	–	–	–	–	Vss (Rattus norvegicus [26]): 2.5 L/kg; half-life [27]: 40.2 min; bioavailability [4]: 4.3%; CL/F [28]: 44 mL/min/kg; Vd [8]: 2.5 L/kg; half-life [15]: 40.2 min
CCN(c1ncccc1CC(C)C)C1CCN(C(=O)c2cc3cc(NS(C)(=O)=O)ccc3[nH]2)CC1	100 nM	1000 nM	430 nM	880 nM	410 nM	EC90 [1]: 50 nM; half-life [13]: 2.29 min
CCc1cccnc1N(C)C1CCN(C(=O)c2cc3cc(NS(C)(=O)=O)ccc3[nH]2)CC1	–	–	1100 nM	2000 nM	61 nM	–
CCc1cccnc1N(CC)C1CCN(C(=O)c2cc3cc(NS(C)(=O)=O)ccc3[nH]2)CC1	–	–	210 nM	430 nM	98 nM	–
CCNc1cccnc1N(CC)C1CCN(C(=O)c2cc3cc(NS(C)(=O)=O)ccc3[nH]2)CC1	–	–	360 nM	390 nM	430 nM	–
CC(C)Nc1cccnc1N1CCN(C(=O)c2cc3cc(NS(C)(=O)=O)ccc3[nH]2)CC1 [DELAVIRDINE]	–	> 10000 nM	–	–	–	Vdss [29]: 1.21 L/kg; half-life [30]: 60 min; Vd [31]: 1.21 L/kg; bioavailability [32]: 64%; CL/F [33]: 13.6 mL/min/kg; half-life [34]: 60 min
CCN(c1ncccc1NC(C)C)C1CCN(C(=O)c2cc3cc(NS(C)(=O)=O)ccc3[nH]2)CC1	–	–	170 nM	–	–	–
CCCc1cccnc1N(C)C1CCN(C(=O)c2cc3cc(NS(C)(=O)=O)ccc3[nH]2)CC1	–	–	–	–	–	inhibition [35]: 25%; inhibition [36]: 84%; inhibition [37]: 40%
CN(c1ncccc1CO)C1CCN(C(=O)c2cc3cc(NS(C)(=O)=O)ccc3[nH]2)CC1	–	–	7000 nM	15000 nM	–	–
CCN(c1ncccc1COC)C1CCN(C(=O)c2cc3cc(NS(C)(=O)=O)ccc3[nH]2)CC1	1000 nM	770 nM	300 nM	840 nM	140 nM	–
CCCN(c1ncccc1CC)C1CCN(C(=O)c2cc3cc(NS(C)(=O)=O)ccc3[nH]2)CC1	–	–	540 nM	910 nM	130 nM	–
